Data taken from ChEMBL document CHEMBL1143390 (Bioorg Med Chem, 2009).

Legend:
[1] = Chemical stability in phosphate buffer assessed as hydrolysis half life at pH 7.4; assay type: physicochemical
How it was run: (§1)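 Prodrug, 1 mM in DMSO, diluted into 10 mM phosphate buffer at pH 2.0 or 7.4, ionic strength 0.1 set with NaCl, final 5% DMSO. Held at 37 ± 0.5 °C in screw-capped vials. Samples drawn over time, filtered and analysed by HPLC. Half-life from linear regression of a pseudo-first-order plot.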

[2] = tested on: Human immunodeficiency virus 1; test: Antiviral activity against HIV1 LAI infected in PBM cells; details: Human immunodeficiency virus 1, LAI, PBMC
PBMC = test: Cytotoxicity against human PBM cells after 4 days by MTT assay; details: 96 h
CCRF-CEM = test: Cytotoxicity against human CEM cells after 3 days by MTT assay; assay type: cell-based; details: 72 h
How it was run: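 CEM T-lymphoblastoid cells in log phase, seeded at 2.5×10^3 cells/well with 10-fold serial dilutions of drug. Incubated 3 days at 37 °C in humidified 5% CO2-air. MTT dye added overnight, then solubilization for 5 h and read at 570 nm. IC50 from the concentration-response curve by the median effect method.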

Vero = test: Cytotoxicity against african green monkey Vero cells after 2 days by MTT assay; details: Chlorocebus sabaeus, 48 h
[3] = Chemical stability in Tris-HCl buffer assessed as hydrolysis half life at pH 8 in presence of porcine esterase; assay type: physicochemical; details: pig, isolated protein
How it was run: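 Prodrug at 1.4 mM final in pH 8.0 Tris-HCl with 5% DMSO and 20 μg/mL porcine esterase, incubated at 37 ± 0.5 °C. Aliquots quenched in ice-cold methanol/acetonitrile 1/1, filtered and analysed by HPLC. Enzyme activity checked with ethyl butyrate substrate.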

[4] = Chemical stability in phosphate buffer assessed as hydrolysis half life at pH 2.0; assay type: physicochemical; how it was run: as §1

SMILES	t1/2 [1] [h]	EC50 [2] [µM]	EC90 [2] [µM]	t1/2 [3] [h]	t1/2 [4] [h]	IC50 (PBMC) [µM]	IC50 (CCRF-CEM) [µM]	IC50 (Vero) [µM]
CC[C@H](C)[C@H](N)C(=O)OC[C@@H]1OC[C@H](n2cc(C)c(=O)[nH]c2=O)O1.Cl	34	3	9.9	0.292	13.3	> 100	> 100	> 100
Cc1cn([C@H]2CO[C@@H](COC(=O)[C@@H](N)CCC(=O)O)O2)c(=O)[nH]c1=O.Cl	4	0.89	6.3	0.223	3.17	> 100	> 100	> 100
Cc1cn([C@H]2CO[C@@H](COCOC(=O)C(C)(C)C)O2)c(=O)[nH]c1=O	–	1.4	9.7	0.293	–	> 100	> 100	> 100
Cc1cn([C@H]2CO[C@@H](COC(=O)[C@H](N)C(C)C)O2)c(=O)[nH]c1=O.Cl	30	0.98	6.5	0.323	12.2	> 100	> 100	> 100
Cc1cn([C@H]2CO[C@@H](COC(=O)[C@@H](N)CC(C)C)O2)c(=O)[nH]c1=O.Cl	35.83	3.3	12.4	0.298	14.5	> 100	> 100	> 100
Cc1cn([C@H]2CO[C@@H](COC(=O)[C@@H](N)C(C)C)O2)c(=O)[nH]c1=O.Cl	36.67	0.56	4.9	0.315	16	> 100	> 100	> 100
Cc1cn([C@H]2CO[C@@H](COC(=O)[C@@H](N)Cc3c[nH]c4ccccc34)O2)c(=O)[nH]c1=O.Cl	7	1.7	8	0.297	5.33	> 100	> 100	> 100
CCCCC(=O)OC[C@@H]1OC[C@H](n2cc(C)c(=O)[nH]c2=O)O1	53	0.4	2.5	0.308	26.67	> 100	> 100	49
CCCCCCCC(=O)OC[C@@H]1OC[C@H](n2cc(C)c(=O)[nH]c2=O)O1	54.17	0.6	4.3	0.483	30	> 100	> 100	> 100
CC(=O)OC[C@@H]1OC[C@H](n2cc(C)c(=O)[nH]c2=O)O1	44.17	2.9	12.3	0.272	26.33	> 100	99.4	> 100
Cc1cn([C@H]2CO[C@@H](COC(=O)[C@H](C)N)O2)c(=O)[nH]c1=O.Cl	26.67	0.98	8.3	0.232	14.5	> 100	> 100	> 100
Cc1cn([C@H]2CO[C@@H](COC(=O)C3CC3)O2)c(=O)[nH]c1=O	46.67	4.7	15.1	0.288	20	> 100	> 100	> 100
Cc1cn([C@H]2CO[C@@H](COC(=O)[C@@H]3CCCN3)O2)c(=O)[nH]c1=O.Cl	6.33	1.4	7.3	0.227	3.83	> 100	> 100	> 100
CCCCCCCCCCCC(=O)OC[C@@H]1OC[C@H](n2cc(C)c(=O)[nH]c2=O)O1	–	0.4	3.2	0.683	–	> 100	> 100	> 100
Cc1cn([C@H]2CO[C@@H](COC(=O)C(C)(C)C)O2)c(=O)[nH]c1=O	46.33	1.3	14.5	0.283	21.67	> 100	> 100	18.1

The next lines start with results.

t1/2 [1] [h]	EC50 [2] [µM]	EC90 [2] [µM]	t1/2 [3] [h]	t1/2 [4] [h]	SMILES	IC50 (PBMC) [µM]	IC50 (CCRF-CEM) [µM]	IC50 (Vero) [µM]
22	2.5	8.4	0.207	8.67	Cc1cn([C@H]2CO[C@@H](COC(=O)CN)O2)c(=O)[nH]c1=O.Cl	> 100	> 100	> 100
53.33	1.3	3.9	0.322	30.83	Cc1cn([C@H]2CO[C@@H](COC(=O)C3CCCCC3)O2)c(=O)[nH]c1=O	> 100	> 100	> 100
15.7	1	5.2	0.26	7.17	Cc1cn([C@H]2CO[C@@H](COC(=O)[C@H](N)Cc3ccccc3)O2)c(=O)[nH]c1=O.Cl	> 100	> 100	> 100
–	23.5	> 100	0.8	–	CCCCCCCCCCCCCCCC(=O)OC[C@@H]1OC[C@H](n2cc(C)c(=O)[nH]c2=O)O1	> 100	> 100	92.2
31.17	2.2	7.6	0.223	15.3	Cc1cn([C@H]2CO[C@@H](COC(=O)C(C)(C)N)O2)c(=O)[nH]c1=O.Cl	> 100	> 100	> 100
17.83	0.88	4.4	0.243	9.17	Cc1cn([C@H]2CO[C@@H](COC(=O)[C@@H](N)Cc3ccccc3)O2)c(=O)[nH]c1=O.Cl	> 100	> 100	> 100
–	–	0.04	–	–	Cc1cn([C@H]2C[C@H](N=[N+]=[N-])[C@@H](CO)O2)c(=O)[nH]c1=O [ZIDOVUDINE]	> 100	–	–
